Results reported in ChEMBL document CHEMBL1125323, “Potent V2/V1a vasopressin antagonists with C-terminal ethylenediamine-linked retro-amino acids” (J Med Chem, 1992).

Columns and labels:
[1] = molecular target: T1, Vasopressin receptor (Rattus norvegicus) (UniProt P48974+P30560+Q00788); assay: Antiantidiuretic potency in terms of measuring changes in urine flow in water-loaded rats under ethanol anesthesia; format: functional
Summary of the method: (§1)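 Water-loaded rats under ethanol anesthesia; urine flow followed. USP posterior pituitary reference standard as agonist, all injections intravenous. Effective dose (nmol/kg) is the antagonist dose reducing the response to 2x units of agonist to that of x units alone, interpolated on a log scale between bracketing doses. pA2 = negative log of ED divided by assumed distribution volume 67 mL/kg.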

[2] = molecular target: T1, Vasopressin receptor (Rattus norvegicus); assay: Antivasopressor potency in terms of blood pressure response in rats anesthetized with urethane and pretreated with phenoxybenzamine; format: functional
Summary of the method: (§2)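 Rats anesthetized with urethane, pretreated with phenoxybenzamine; blood pressure responses recorded. USP posterior pituitary reference standard as agonist, given intravenously with antagonist. ED (nmol/kg) is the antagonist dose at which 2x units of agonist match the response to x units without antagonist, log-interpolated from doses above and below. In vivo pA2 uses assumed distribution volume 67 mL/kg.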

Vasopressin receptor [3] = molecular target: T2, Vasopressin receptor (Rattus norvegicus, UniProt P48974+P30560+Q00788); assay: Antiantidiuretic potency in terms of negative logarithm of the effective doses divided by the estimated volume of distribution; format: functional, Urine; summary of the method: as §1
Vasopressin receptor [4] = molecular target: T2, Vasopressin receptor; assay: Antivasopressor potency in terms of negative logarithm of the effective doses divided by the estimated volume of distribution; format: functional; summary of the method: as §2

SMILES	ED [1] [nM/kg]	ED [2] [nM/kg]	pA2 (Vasopressin receptor [3])	pA2 (Vasopressin receptor [4])
CC[C@H](C)[C@H]1NC(=O)CC2(CCCCC2)SSC[C@H](C(=O)NCCNC(=O)C(N)CCCN=C(N)N)NC(=O)[C@@H](CC(N)=O)NC(=O)[C@H](C(C)C)NC(=O)[C@@H](Cc2ccccc2)NC1=O (stereo partly drawn)	100	47	–	–
CCOc1ccc(C[C@H]2NC(=O)CC3(CCCCC3)SSC[C@@H](C(=O)N3CCC[C@H]3C(=O)NCCNC(=O)[C@H](N)CCCN)NC(=O)[C@H](CC(N)=O)NC(=O)[C@H](C(C)C)NC(=O)[C@H](Cc3ccccc3)NC2=O)cc1	–	–	7.92	7.86
CCOc1ccc(C[C@H]2NC(=O)CC3(CCCCC3)SSC[C@@H](C(=O)NCCNC(=O)[C@H](N)CCCN=C(N)N)NC(=O)[C@H](CC(N)=O)NC(=O)[C@H](C(C)C)NC(=O)[C@H](Cc3ccccc3)NC2=O)cc1	–	–	7.95	8.15
CC(C)[C@@H]1NC(=O)[C@@H](Cc2ccccc2)NC(=O)[C@@H](Cc2ccccc2)NC(=O)CC2(CCCCC2)SSC[C@H](C(=O)NCCNC(=O)C(N)CCCN=C(N)N)NC(=O)[C@@H](CC(N)=O)NC1=O (stereo partly drawn)	8.4	1.7	–	–
CCOc1ccc(C[C@H]2NC(=O)CC3(CCCCC3)SSC[C@@H](C(=O)N3CCC[C@H]3C(=O)N[C@@H](CCCN=C(N)N)C(=O)NCCNC(=O)[C@@H](N)CCCN=C(N)N)NC(=O)[C@H](CC(N)=O)NC(=O)[C@H](C(C)C)NC(=O)[C@H](Cc3ccccc3)NC2=O)cc1	–	–	7.68	8.15
CCOc1ccc(C[C@H]2NC(=O)CC3(CCCCC3)SSC[C@@H](C(=O)NCCNC(=O)[C@@H](N)CCCN)NC(=O)[C@H](CC(N)=O)NC(=O)[C@H](C(C)C)NC(=O)[C@H](Cc3ccccc3)NC2=O)cc1	–	–	7.55	7.8
CCOc1ccc(C[C@H]2NC(=O)CC3(CCCCC3)SSC[C@@H](C(=O)N3CCC[C@H]3C(=O)NCCNC(=O)[C@H](N)CCCCN)NC(=O)[C@H](CC(N)=O)NC(=O)[C@H](C(C)C)NC(=O)[C@H](Cc3ccccc3)NC2=O)cc1	–	–	7.78	8.08
CCOc1ccc(C[C@H]2NC(=O)CC3(CCCCC3)SSC[C@H](C(=O)N[C@H](CCCN=C(N)N)C(=O)NCC(=O)NCCNC(=O)[C@H](N)CCCN=C(N)N)NC(=O)[C@@H](CC(N)=O)NC(=O)[C@H](C(C)C)NC(=O)[C@@H](Cc3ccccc3)NC2=O)cc1	0.91	0.73	–	–
CCOc1ccc(C[C@H]2NC(=O)CC3(CCCCC3)SSC[C@H](C(=O)NCCNC(=O)[C@@H](N)CCCN=C(N)N)NC(=O)[C@@H](CC(N)=O)NC(=O)[C@H](C(C)C)NC(=O)[C@@H](Cc3ccccc3)NC2=O)cc1	0.83	0.47	–	–
CCOc1ccc(C[C@H]2NC(=O)CC3(CCCCC3)SSC[C@H](C(=O)N3CCCC3C(=O)N[C@H](CCCN=C(N)N)C(=O)NCCNC(=O)[C@H](N)CCCN=C(N)N)NC(=O)[C@@H](CC(N)=O)NC(=O)[C@H](C(C)C)NC(=O)[C@@H](Cc3ccccc3)NC2=O)cc1 (stereo partly drawn)	1.4	0.51	–	–
CCOc1ccc(C[C@H]2NC(=O)CC3(CCCCC3)SSC[C@@H](C(=O)N[C@@H](CCCN=C(N)N)C(=O)NCC(=O)NCCN)NC(=O)[C@H](CC(N)=O)NC(=O)[C@H](C(C)C)NC(=O)[C@H](Cc3ccccc3)NC2=O)cc1	–	–	8.03	8.05
CCOc1ccc(C[C@H]2NC(=O)CC3(CCCCC3)SSC[C@H](C(=O)N3CCCC3C(=O)NCCNC(=O)[C@@H](N)CCCCN)NC(=O)[C@@H](CC(N)=O)NC(=O)[C@H](C(C)C)NC(=O)[C@@H](Cc3ccccc3)NC2=O)cc1 (stereo partly drawn)	1.2	0.57	–	–
CCOc1ccc(C[C@H]2NC(=O)CC3(CCCCC3)SSC[C@H](C(=O)NCCN)NC(=O)[C@@H](CC(N)=O)NC(=O)[C@H](C(C)C)NC(=O)[C@@H](Cc3ccccc3)NC2=O)cc1	5.7	0.47	–	–
CCOc1ccc(C[C@H]2NC(=O)CC3(CCCCC3)SSC[C@@H](C(=O)NCCN)NC(=O)[C@H](CC(N)=O)NC(=O)[C@H](C(C)C)NC(=O)[C@H](Cc3ccccc3)NC2=O)cc1	–	–	7.07	8.15
CCOc1ccc(C[C@H]2NC(=O)CC3(CCCCC3)SSC[C@@H](C(=O)NCCNC(=O)[C@@H](N)CCCN=C(N)N)NC(=O)[C@H](CC(N)=O)NC(=O)[C@H](C(C)C)NC(=O)[C@H](Cc3ccccc3)NC2=O)cc1	–	–	7.54	7.95
CCOc1ccc(C[C@H]2NC(=O)CC3(CCCCC3)SSC[C@@H](C(=O)NCCNC(=O)[C@H](N)CCCN)NC(=O)[C@H](CC(N)=O)NC(=O)[C@H](C(C)C)NC(=O)[C@H](Cc3ccccc3)NC2=O)cc1	–	–	7.24	8.06
CCOc1ccc(C[C@H]2NC(=O)CC3(CCCCC3)SSC[C@H](C(=O)NCCNC(=O)[C@H](N)CCCN)NC(=O)[C@@H](CC(N)=O)NC(=O)[C@H](C(C)C)NC(=O)[C@@H](Cc3ccccc3)NC2=O)cc1	1.9	1.06	–	–

SMILES	ED [1] [nM/kg]	ED [2] [nM/kg]	pA2 (Vasopressin receptor [3])	pA2 (Vasopressin receptor [4])
CCOc1ccc(C[C@H]2NC(=O)CC3(CCCCC3)SSC[C@H](C(=O)NCCNC(=O)[C@H](N)CCCCN)NC(=O)[C@@H](CC(N)=O)NC(=O)[C@H](C(C)C)NC(=O)[C@@H](Cc3ccccc3)NC2=O)cc1	1.2	0.82	–	–
CCOc1ccc(C[C@H]2NC(=O)CC3(CCCCC3)SSC[C@H](C(=O)NCCNC(=O)[C@@H](N)CCCN)NC(=O)[C@@H](CC(N)=O)NC(=O)[C@H](C(C)C)NC(=O)[C@@H](Cc3ccccc3)NC2=O)cc1	4	0.59	–	–
CCOc1ccc(C[C@@H]2NC(=O)CC3(CCCCC3)SSC[C@H](C(=O)NCCNC(=O)C(N)CCCN=C(N)N)NC(=O)[C@@H](CC(N)=O)NC(=O)[C@H](C(C)C)NC(=O)[C@@H](Cc3ccccc3)NC2=O)cc1 (stereo partly drawn)	27	0.76	–	–
CCOc1ccc(C[C@H]2NC(=O)CC3(CCCCC3)SSC[C@H](C(=O)N[C@H](CCCN=C(N)N)C(=O)NCC(=O)NCCN)NC(=O)[C@@H](CC(N)=O)NC(=O)[C@H](C(C)C)NC(=O)[C@@H](Cc3ccccc3)NC2=O)cc1	0.65	0.59	–	–
CCOc1ccc(C[C@H]2NC(=O)CC3(CCCCC3)SSC[C@H](C(=O)NCCNC(=O)[C@@H](CCCN=C(N)N)NC(=O)[C@H](N)CCCN=C(N)N)NC(=O)[C@@H](CC(N)=O)NC(=O)[C@H](C(C)C)NC(=O)[C@@H](Cc3ccccc3)NC2=O)cc1	1.8	0.86	–	–
CC(C)C[C@H]1NC(=O)CC2(CCCCC2)SSC[C@H](C(=O)NCCNC(=O)C(N)CCCN=C(N)N)NC(=O)[C@@H](CC(N)=O)NC(=O)[C@H](C(C)C)NC(=O)[C@@H](Cc2ccccc2)NC1=O (stereo partly drawn)	> 234	58	–	–
CCOc1ccc(C[C@H]2NC(=O)CC3(CCCCC3)SSC[C@@H](C(=O)NCCNC(=O)[C@H](N)CCCCN)NC(=O)[C@H](CC(N)=O)NC(=O)[C@H](C(C)C)NC(=O)[C@H](Cc3ccccc3)NC2=O)cc1	–	–	7.76	7.92
CCOc1ccc(C[C@H]2NC(=O)CC3(CCCCC3)SSC[C@@H](C(=O)N[C@@H](CCCN=C(N)N)C(=O)NCC(N)=O)NC(=O)[C@H](CC(N)=O)NC(=O)[C@H](C(C)C)NC(=O)[C@H](Cc3ccccc3)NC2=O)cc1	–	–	7.82	8.09
CCOc1ccc(C[C@H]2NC(=O)CC3(CCCCC3)SSC[C@H](C(=O)N3CCCC3C(=O)NCCNC(=O)[C@@H](N)CCCN=C(N)N)NC(=O)[C@@H](CC(N)=O)NC(=O)[C@H](C(C)C)NC(=O)[C@@H](Cc3ccccc3)NC2=O)cc1 (stereo partly drawn)	0.81	0.48	–	–
CCOc1ccc(C[C@H]2NC(=O)CC3(CCCCC3)SSC[C@@H](C(=O)N3CCC[C@H]3C(=O)N[C@@H](CCCN=C(N)N)C(=O)NCCNC(=O)[C@@H](N)CCCN=C(N)N)NC(=O)[C@H](CC(N)=O)NC(=O)[C@H]([C@@H](C)CC)NC(=O)[C@H](Cc3ccccc3)NC2=O)cc1	–	–	8.1	8.27
CCOc1ccc(C[C@H]2NC(=O)CC3(CCCCC3)SSC[C@H](C(=O)N3CCCC3C(=O)NCCNC(=O)[C@@H](N)CCCN)NC(=O)[C@@H](CC(N)=O)NC(=O)[C@H](C(C)C)NC(=O)[C@@H](Cc3ccccc3)NC2=O)cc1 (stereo partly drawn)	0.82	0.95	–	–
CCOc1ccc(C[C@H]2NC(=O)CC3(CCCCC3)SSC[C@H](C(=O)NCCNC(=O)CN)NC(=O)[C@@H](CC(N)=O)NC(=O)[C@H](C(C)C)NC(=O)[C@@H](Cc3ccccc3)NC2=O)cc1	18	1.66	–	–
CC(C)C[C@H]1NC(=O)CC2(CCCCC2)SSC[C@@H](C(=O)NCCNC(=O)[C@@H](N)CCCN=C(N)N)NC(=O)[C@H](CC(N)=O)NC(=O)[C@H](C(C)C)NC(=O)[C@H](Cc2ccccc2)NC1=O	–	–	< 5.5	6.08
CCOc1ccc(C[C@H]2NC(=O)CC3(CCCCC3)SSC[C@H](C(=O)NCCNC(=O)C(N)CCCN=C(N)N)NC(=O)[C@@H](CC(N)=O)NC(=O)[C@H](C(C)C)NC(=O)[C@@H](Cc3ccccc3)NC2=O)cc1 (stereo partly drawn)	2.1	0.75	–	–
CCOc1ccc(C[C@H]2NC(=O)CC3(CCCCC3)SSC[C@@H](C(=O)N3CCC[C@H]3C(=O)NCCNC(=O)[C@H](N)CCCN=C(N)N)NC(=O)[C@H](CC(N)=O)NC(=O)[C@H](C(C)C)NC(=O)[C@H](Cc3ccccc3)NC2=O)cc1	–	–	7.92	8.15
CCOc1ccc(C[C@H]2NC(=O)CC3(CCCCC3)SSC[C@H](C(=O)N3CCCC3C(=O)N[C@@H](CCCN=C(N)N)C(=O)NCCNC(=O)[C@H](N)CCCN=C(N)N)NC(=O)[C@@H](CC(N)=O)NC(=O)[C@H]([C@H](C)CC)NC(=O)[C@@H](Cc3ccccc3)NC2=O)cc1 (stereo partly drawn)	0.57	0.36	–	–
CCOc1ccc(C[C@H]2NC(=O)CC3(CCCCC3)SSC[C@H](C(=O)N[C@H](CCCN=C(N)N)C(=O)NCC(N)=O)NC(=O)[C@@H](CC(N)=O)NC(=O)[C@H](C(C)C)NC(=O)[C@@H](Cc3ccccc3)NC2=O)cc1	1.1	0.56	–	–
